Source: ChEMBL document CHEMBL1123290, “Synthesis, antimalarial activity, and quantitative structure-activity relationships of tebuquine and a series of related 5-[(7-chloro-4-quinolinyl)amino]-3-[(alkylamino)methyl] [1,1'-biphenyl]-2-ols and N omega-oxides” (1986)

Tests used:
Assay type in all cases: functional
Mus musculus [1] = assay: Antimalarial activity, administered as a single subcutaneous dose of 640 mg/kg, 72 hrs post infection measured as number of mice (Mus musculus) surviving at 60 days post infection
Method in brief: (§1)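 Mice were infected with a normal drug-sensitive Plasmodium berghei strain. At 72 h postinfection each received one subcutaneous dose of compound dissolved or suspended in peanut oil, in five-mouse groups per dose. The read-out was the number of mice alive at 60 days postinfection, which were scored as cured.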

Plasmodium berghei [2] = assay: Antimalarial activity in primary screen
Plasmodium berghei [3] = assay: Difference in mean survival time in mice (Mus musculus) (control = 6.2 days) after single 40mg/kg subcutaneous dose 72hr post infection
Plasmodium berghei [4] = assay: (§2) Change in mean survival time for control (average 6.2 days) versus treated mice (Mus musculus) 72 hrs after […] subcutaneous dose
Plasmodium berghei [5] = assay: Change in mean survival time for control (average 6.2 days) versus treated mice (Mus musculus) 72 hrs after 160 mg/kg subcutaneous dose
Mus musculus [6] = assay: Antimalarial activity, administered as a single subcutaneous dose of 80 mg/kg, 72 hrs post infection measured as number of mice (Mus musculus) surviving at 60 days post infection; method in brief: as §1
Plasmodium berghei [7] = assay: Change in mean survival time for control (average of 6.2 days) versus treated mice (Mus musculus) 72 hrs after 80 mg/kg subcutaneous dose
Plasmodium berghei [8] = assay: Change in mean survival time for control (average 6.2 days) versus treated mice (Mus musculus) 72 hrs after 5 mg/kg subcutaneous dose
Plasmodium berghei [9] = assay: Change in mean survival time for control (average 6.2 days) versus treated mice (Mus musculus) 72 hrs after […] subcutaneous dose
Mus musculus [10] = assay: Compound was evaluated for parenteral antimalarial activity against Plasmodium berghei in mice (Mus musculus) after single dose (40 mg/kg subcutaneous); no of mice (Mus musculus) surviving at 60 days post infection, 3 cured; method in brief: as §1
Plasmodium berghei [11] = assay: Antimalarial activity as 60-day survivors in Plasmodium berghei infected mice (Mus musculus) after single 160mg/kg subcutaneous dose 72 hr post infection; method in brief: as §1
Plasmodium berghei [12] = assay: Change in mean survival time for control (average 6.2 days) versus treated mice (Mus musculus) 72 hrs after 20 mg/kg subcutaneous dose
Plasmodium berghei [13] = assay: Antimalarial activity as 60-day survivors in infected mice (Mus musculus) after single 320mg/kg subcutaneous dose 72 hr post infection; method in brief: as §1
Plasmodium berghei [14] = assay: Change in mean survival time for control (average 6.2 days) versus treated mice (Mus musculus) 72 hrs after 10 mg/kg subcutaneous dose
Plasmodium berghei [15] = assay: Change in mean survival time for control (average 6.2 days) versus treated mice (Mus musculus) 72 hrs after 640 mg/kg subcutaneous dose
Mus musculus [16] = assay: Antimalarial activity of compound administered as a single subcutaneous dose of 10mg/kg, 72 hrs post infection measured as number of mice (Mus musculus) surviving at 60 days post infection; method in brief: as §1
Plasmodium berghei [17] = assay: Change in mean survival time for control (average 6.2 days) versus treated mice (Mus musculus) 72 hrs after 320 mg/kg subcutaneous dose
Mus musculus [18] = assay: Delta MST, difference in mean survival time of the control mice (an average of 6.2 days) from the mean survival time of the treated mice after a single dose of (mg/kg sc) 1.25
Mus musculus [19] = assay: Antimalarial activity, administered as a single subcutaneous dose of 40 mg/kg, 72 hrs post infection measured as number of mice (Mus musculus) surviving at 60 days post infection; method in brief: as §1
Plasmodium berghei [20] = assay: Change in mean survival time of Plasmodium berghei infected mice (Mus musculus) after 5 mg/kg subcutaneous dose
Plasmodium berghei [21] = assay: Change in mean survival time for control (average 6.2 days) versus treated mice (Mus musculus) after 160 mg/kg subcutaneous dose
Plasmodium berghei [22] = assay: Antimalarial activity as 60-day survivors in infected mice (Mus musculus) after single 20 mg/kg subcutaneous dose 72hr post infection; method in brief: as §1
Plasmodium berghei [23] = assay: Difference in mean survival time of Plasmodium berghei infected mice (Mus musculus) after 10 mg/kg subcutaneous dose
Plasmodium berghei [24] = assay: Change in mean survival time for control (average 6.2 days) versus treated mice (Mus musculus) after 40 mg/kg subcutaneous dose
Plasmodium berghei [25] = assay: Change in mean survival time of Plasmodium berghei infected mice (Mus musculus) after […] subcutaneous dose
Plasmodium berghei [26] = assay: Change in mean survival time in control (average 6.2 days) versus treated mice (Mus musculus) after 80 mg/kg subcutaneous dose
Plasmodium berghei [27] = assay: Change in mean survival time for control (average 6.2 days) versus treated mice (Mus musculus) after 320 mg/kg subcutaneous dose
Plasmodium berghei [28] = assay: Change in mean survival time of Plasmodium berghei infected mice (Mus musculus) on 1.25 mg/kg subcutaneous dose
Plasmodium berghei [29] = assay: Change in mean survival time for control (average 6.2 days) versus treated mice (Mus musculus) after 20 mg/kg subcutaneous dose
Mus musculus [30] = assay: Delta MST, difference in mean survival time of the control mice (an average of 6.2 days) from the mean survival time of the treated mice after a single sc dose of 160 mg/kg, 72-h postinfection; settings: route subcutaneous
Mus musculus [31] = assay: Antimalarial activity of compound administered as a single subcutaneous dose of 160mg/kg, 72-h postinfection measured as number of mice (Mus musculus) surviving at 60 days postinfection; method in brief: as §1
Mus musculus [32] = assay: Antimalarial activity of compound administered as a single subcutaneous dose of 40 mg/kg, 72-h postinfection measured as number of mice (Mus musculus) surviving at 60 days postinfection; method in brief: as §1
Mus musculus [33] = assay: Antimalarial activity of compound administered as a single subcutaneous dose of 320 mg/kg, 72 hrs post infection measured as number of mice (Mus musculus) surviving at 60 days post infection; method in brief: as §1
Mus musculus [34] = assay: Antimalarial activity of compound administered as a single subcutaneous dose of 20 mg/kg, 72 hrs post infection measured as number of mice (Mus musculus) surviving at 60 days post infection; method in brief: as §1
Mus musculus [35] = assay: Antimalarial activity of compound administered as a single subcutaneous dose of 80mg/kg, 72-h postinfection measured as number of mice (Mus musculus) surviving at 60 days postinfection; method in brief: as §1
Mus musculus [36] = assay: Compound was evaluated for parenteral antimalarial activity against Plasmodium berghei in mice (Mus musculus) after single dose (80 mg/kg subcutaneously)
Mus musculus [37] = assay: Compound was evaluated for parenteral antimalarial activity against Plasmodium berghei in mice (Mus musculus) after single dose (mg/kg subcutaneously) 40
Mus musculus [38] = assay: Compound was evaluated for parenteral antimalarial activity against Plasmodium berghei in mice (Mus musculus) after single dose (mg/kg subcutaneously) 20
Plasmodium berghei [39] = assay: as §2; remark: listed apart in the source
Mus musculus [40] = assay: Antimalarial activity of compound administered as a single subcutaneous dose of 5mg/kg, 72-h postinfection measured as number of mice (Mus musculus) surviving at 60 days postinfection; method in brief: as §1

Compound	No. of mice cured (Mus musculus [1])	Delta MST (Plasmodium berghei [3])	Delta MST (Plasmodium berghei [4])	Delta MST (Plasmodium berghei [5])	No. of mice cured (Mus musculus [6])	Delta MST (Plasmodium berghei [7])	Delta MST (Plasmodium berghei [8])	Delta MST (Plasmodium berghei [9])	No. of mice cured (Plasmodium berghei [11])	Delta MST (Plasmodium berghei [12])	No. of mice cured (Plasmodium berghei [13])	Delta MST (Plasmodium berghei [14])	Delta MST (Plasmodium berghei [15])	Delta MST (Plasmodium berghei [17])	No. of mice cured (Mus musculus [19])	No. of mice cured (Plasmodium berghei [22])	No. of mice cured (Mus musculus [32])	further results
CCN(CC)Cc1cc(Nc2ccnc3cc(Cl)ccc23)cc(-c2cccc(C(F)(F)F)c2)c1O	3	31.4 days	0.5 days	21.9 days	2	28.2 days	13.5 days	9.7 days	4	23.7 days	3	15.2 days	17.9 days	21.9 days				ED30 (Plasmodium berghei [2]): 16.3 mg/kg; No. of mice cured (Mus musculus [10]): 3; No. of mice cured (Mus musculus [16]): 1
CCC(C)NCc1cc(Nc2cc[n+]([O-])c3cc(Cl)ccc23)cc(-c2ccc(Cl)cc2)c1O (stereo not given)	3				3				4		3				2	3		Delta MST (Mus musculus [18]): 0; Delta MST (Plasmodium berghei [20]): 3.6 days; Delta MST (Plasmodium berghei [21]): 14.6 days; Delta MST (Plasmodium berghei [23]): 7.2 days; Delta MST (Plasmodium berghei [24]): 21.3 days; Delta MST (Plasmodium berghei [25]): 1.6 days; Delta MST (Plasmodium berghei [26]): 23.6 days; Delta MST (Plasmodium berghei [27]): 17.1 days; Delta MST (Plasmodium berghei [28]): 0 days; Delta MST (Plasmodium berghei [29]): 22.6 days
CCN(CC)Cc1cc(Nc2ccnc3cc(Cl)ccc23)cc(-c2cccc(Cl)c2)c1O	4	29.4 days	0.3 days		2		3.9 days	1.3 days	4	22.4 days	5	15.5 days	21.9 days		3	1		ED30 (Plasmodium berghei [2]): 17.3 mg/kg; Delta MST (Mus musculus [30]): 31.9 days
CC(C)(C)NCc1cc(Nc2ccnc3cc(Cl)ccc23)cc(-c2ccccc2)c1O	1	20.2 days	0.3 days	12.8 days		27.3 days	13.7 days	5.3 days		14.8 days		29.5 days	13 days	12.3 days			2	No. of mice cured (Mus musculus [31]): 1; No. of mice cured (Mus musculus [33]): 1; No. of mice cured (Mus musculus [34]): 1; No. of mice cured (Mus musculus [35]): 1
CCC(C)NCc1cc(Nc2ccnc3cc(Cl)ccc23)cc(-c2ccc(Cl)cc2)c1O (stereo not given)		15 days	0.2 days	14.2 days	3	14 days	11 days	2 days		21 days	1	23.6 days		12.5 days		3	4	
CCN(CC)Cc1cc(Nc2cc[n+]([O-])c3cc(Cl)ccc23)cc(CN(CC)CC)c1O	3								1		3							Delta MST (Mus musculus [36]): 8.5 days; Delta MST (Mus musculus [37]): 6.9 days; Delta MST (Mus musculus [38]): 3.9 days
CC(C)(C)NCc1cc(Nc2cc[n+]([O-])c3cc(Cl)ccc23)cc(-c2ccc(Cl)cc2)c1O	4				2				3		4				4	4		Delta MST (Mus musculus [18]): 0; Delta MST (Plasmodium berghei [39]): 13.9 days; Delta MST (Plasmodium berghei [20]): 11.4 days; Delta MST (Plasmodium berghei [21]): 13.4 days; Delta MST (Plasmodium berghei [23]): 26.3 days; Delta MST (Plasmodium berghei [24]): 24.9 days; Delta MST (Plasmodium berghei [25]): 0.2 days; No. of mice cured (Mus musculus [40]): 1; Delta MST (Plasmodium berghei [26]): 20.6 days; Delta MST (Plasmodium berghei [27]): 13.9 days; Delta MST (Plasmodium berghei [28]): 0 days; No. of mice cured (Mus musculus [16]): 1; Delta MST (Plasmodium berghei [29]): 28.9 days
CC(C)CNCc1cc(Nc2ccnc3cc(Cl)ccc23)cc(-c2ccc(Cl)cc2)c1O			0.8 days	4.9 days			5.2 days	2 days		19.6 days		14.8 days	13.4 days	11.3 days			5	No. of mice cured (Mus musculus [31]): 2; No. of mice cured (Mus musculus [33]): 2; No. of mice cured (Mus musculus [34]): 2; No. of mice cured (Mus musculus [35]): 5
